Test results reported in ChEMBL document CHEMBL1152447, “Benzothiopyranoindole-based antiproliferative agents: synthesis, cytotoxicity, nucleic acids interaction, and topoisomerases inhibition properties” (J Med Chem, 2009).
Activity calls are given as the source filed them. The calls are words filed in the database; no cut-off is given here.

How the values were obtained:
[1] = tested on: HeLa; experiment: Cytotoxicity against human HeLa cells after 72 hrs by trypan blue assay; type: functional, cell-based
Procedure, shortened: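 HeLa cells grown in Nutrient Mixture F-12 with 10% heat-inactivated FCS at 37 °C, 5% CO2. Seeded at 4 × 10^4 per well for 24 h, then medium replaced with fresh medium containing test agents for 72 h. Viability by trypan blue. IC50 is the concentration reducing cell number by 50% versus control.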

[2] = tested on: HL-60; experiment: Cytotoxicity against human HL60 cells after 72 hrs by trypan blue assay; type: functional, cell-based; settings: HL-60, 72 h
Procedure, shortened: (§1)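 Cells seeded at 4 × 10^4 per well and cultured 24 h at 37 °C in 5% CO2. Test agents then added to the complete medium for a further 72 h. Viable cells counted by trypan blue. IC50 is the concentration giving 50% fewer cells than control cultures. HL-60 grown in RPMI 1640 + 15% heat-inactivated FCS; HL-60/MX2 grown in RPMI 1640 + 10% heat-inactivated FCS.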

[3] = tested on: Nucleic Acid; experiment: Binding affinity to salmon testes DNA assessed as negative dichroic signal at 0.04 drug to DNA ratio by LD spectra; type: nucleic-acid assay; settings: Salmonidae
Procedure, shortened: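 LD spectra of salmon testes DNA (1.9 × 10^-3 M) in ETN buffer (10 mM TRIS, 10 mM NaCl, 1 mM EDTA, pH 7) at 25 °C over several [drug]/[DNA] ratios. Orientation by shear gradient of 500-700 rpm; each spectrum accumulated four times.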

[4] = molecular target: DNA topoisomerase 2-alpha (Homo sapiens) (UniProt P11388); experiment: Inhibition of human recombinant topoisomerase 2 relaxation activity assessed as supercoiled pBR322 DNA at 2.5 uM
Procedure, shortened: (§2)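 Human recombinant topoisomerase IIα (1 U) relaxation of supercoiled pBR322 (0.25 μg) with compound, 60 min at 37 °C. Stopped with SDS/proteinase K (50 μg/mL, 30 min, 37 °C). Products separated on 1% agarose, stained with ethidium bromide 1 μg/mL, UV imaging. Inhibition judged by retained supercoiled DNA. Gels representative of three experiments.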

[5] = Stabilization of supercoiled pBR322 DNA-human recombinant topoisomerase 2 complex assessed as reduction in linear DNA formation at 8 uM
[6] = molecular target: DNA topoisomerase 2-alpha (Homo sapiens) (UniProt P11388); experiment: Inhibition of human recombinant topoisomerase 2 relaxation activity assessed as supercoiled pBR322 DNA at 8 uM; procedure, shortened: as §2
[7] = molecular target: DNA topoisomerase 2-alpha (Homo sapiens) (UniProt P11388); experiment: Inhibition of human recombinant topoisomerase 2-mediated end-labeled DNA cleavage in absence of ATP at 200 uM
[8] = molecular target: DNA topoisomerase 2-alpha (Homo sapiens) (UniProt P11388); experiment: Inhibition of human recombinant topoisomerase 2 relaxation activity assessed as supercoiled pBR322 DNA at 5 uM; procedure, shortened: as §2
[9] = molecular target: DNA topoisomerase 2-alpha (Homo sapiens) (UniProt P11388); experiment: Inhibition of human recombinant topoisomerase 2-mediated end-labeled DNA cleavage in absence of ATP at 5 uM
[10] = molecular target: DNA topoisomerase 2-alpha (Homo sapiens) (UniProt P11388); experiment: Inhibition of human recombinant topoisomerase 2 relaxation activity assessed as supercoiled pBR322 DNA; procedure, shortened: as §2
[11] = Stabilization of supercoiled pBR322 DNA-human recombinant topoisomerase 2 complex assessed as reduction in linear DNA formation
[12] = Cytotoxicity against human mitoxantrone-resistant HL60/MX2 cells after 72 hrs by trypan blue assay; type: functional, cell-based; settings: HL60/MX2, 72 h; procedure, shortened: as §1
[13] = Stabilization of supercoiled pBR322 DNA-human recombinant topoisomerase 2 complex assessed as reduction in linear DNA formation at 10 uM
[14] = Stabilization of supercoiled pBR322 DNA-human recombinant topoisomerase 2 complex assessed as reduction in linear DNA formation at 5 uM
[15] = molecular target: T1, Topoisomerase I (Bos taurus) (UniProt Q2HPH0); experiment: Inhibition of calf thymus topoisomerase 1-mediated supercoiled pBR322DNA relaxation activity at 10 uM
T1 sequence (whole entry): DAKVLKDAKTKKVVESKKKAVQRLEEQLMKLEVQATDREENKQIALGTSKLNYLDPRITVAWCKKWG
Procedure, shortened: (§3)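 Calf thymus topoisomerase I (2 U) incubated with supercoiled pBR322 (0.25 μg) and compound for 60 min at 37 °C. Stopped with SDS stop buffer plus 50 μg/mL proteinase K for 30 min at 37 °C. Run on 1% agarose, stained with ethidium bromide 1 μg/mL in TAE, imaged under UV. Gels representative of three experiments.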

[16] = molecular target: T1, Topoisomerase I (Bos taurus); experiment: Inhibition of calf thymus topoisomerase 1-mediated supercoiled pBR322DNA relaxation activity; procedure, shortened: as §3
[17] = tested on: HL-60; experiment: Ratio of IC50 for mitoxantrone-resistant human HL60/MX2 cells to IC50 for human HL60 cells
[18] = Stabilization of supercoiled pBR322 DNA-human recombinant topoisomerase 2 complex assessed as reduction in linear DNA formation at 20 uM

Sequence of DNA topoisomerase 2-alpha (Homo sapiens) (P11388 whole entry): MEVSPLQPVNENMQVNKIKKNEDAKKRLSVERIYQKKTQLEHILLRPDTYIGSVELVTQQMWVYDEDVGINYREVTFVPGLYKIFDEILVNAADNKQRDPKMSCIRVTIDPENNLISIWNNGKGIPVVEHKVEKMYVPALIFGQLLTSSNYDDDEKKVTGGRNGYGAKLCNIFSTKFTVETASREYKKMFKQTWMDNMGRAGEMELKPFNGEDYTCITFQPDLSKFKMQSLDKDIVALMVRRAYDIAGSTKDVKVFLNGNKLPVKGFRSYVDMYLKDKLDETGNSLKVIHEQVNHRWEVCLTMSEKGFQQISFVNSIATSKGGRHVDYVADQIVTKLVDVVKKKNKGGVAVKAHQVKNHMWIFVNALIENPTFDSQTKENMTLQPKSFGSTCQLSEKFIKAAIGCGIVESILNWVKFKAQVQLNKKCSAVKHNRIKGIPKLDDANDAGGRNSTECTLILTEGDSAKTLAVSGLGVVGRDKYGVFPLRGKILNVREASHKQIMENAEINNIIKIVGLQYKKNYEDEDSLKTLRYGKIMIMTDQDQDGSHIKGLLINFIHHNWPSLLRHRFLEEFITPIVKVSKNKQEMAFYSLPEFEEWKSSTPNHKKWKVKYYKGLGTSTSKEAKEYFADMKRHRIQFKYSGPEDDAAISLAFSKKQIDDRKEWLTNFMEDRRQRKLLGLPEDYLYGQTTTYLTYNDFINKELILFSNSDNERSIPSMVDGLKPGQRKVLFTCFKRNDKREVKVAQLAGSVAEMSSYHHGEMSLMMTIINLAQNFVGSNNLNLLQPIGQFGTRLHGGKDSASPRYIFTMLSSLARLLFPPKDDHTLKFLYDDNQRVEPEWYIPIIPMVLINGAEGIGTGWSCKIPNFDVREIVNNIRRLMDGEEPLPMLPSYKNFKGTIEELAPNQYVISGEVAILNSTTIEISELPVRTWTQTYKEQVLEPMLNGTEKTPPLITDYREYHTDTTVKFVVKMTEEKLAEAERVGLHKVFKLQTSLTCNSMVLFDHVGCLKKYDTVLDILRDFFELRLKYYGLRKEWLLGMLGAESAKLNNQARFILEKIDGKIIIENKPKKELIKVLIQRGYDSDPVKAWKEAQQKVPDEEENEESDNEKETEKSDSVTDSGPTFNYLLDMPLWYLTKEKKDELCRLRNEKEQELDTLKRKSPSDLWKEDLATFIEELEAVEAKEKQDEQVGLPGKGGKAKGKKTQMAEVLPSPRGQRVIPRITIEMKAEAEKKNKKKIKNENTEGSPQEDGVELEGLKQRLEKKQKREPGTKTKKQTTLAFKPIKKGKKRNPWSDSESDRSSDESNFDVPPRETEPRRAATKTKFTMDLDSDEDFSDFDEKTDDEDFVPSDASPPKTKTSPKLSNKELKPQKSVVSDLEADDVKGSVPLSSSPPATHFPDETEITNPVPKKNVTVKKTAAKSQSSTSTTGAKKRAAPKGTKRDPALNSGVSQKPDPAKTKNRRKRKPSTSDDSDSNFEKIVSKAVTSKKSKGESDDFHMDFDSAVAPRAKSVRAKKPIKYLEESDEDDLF

Structure (SMILES) | IC50 [1] [nM] | IC50 [2] [nM] | other results
CCN(CC)CCn1c2ccc(Cl)cc2c2sc3cc(OC)ccc3c(=O)c21 | 1120 | 710 | 
COc1ccc2c(=O)c3c(sc2c1)c1cc(Cl)ccc1n3CCCN(C)C | 1850 | 1070 | 
CN(C)CCCn1c2ccccc2c2sc3cc(Cl)ccc3c(=O)c21 | 14000 | 7190 | 
CCN(CC)CCCn1c2ccccc2c2sc3cc(Cl)ccc3c(=O)c21 | 2910 | 2640 | 
CCN(CC)CCn1c2ccccc2c2sc3cc(OC)ccc3c(=O)c21 | 2700 | 1800 | Activity [3]: Active; Activity [4]: Active
CCN(CC)CCCn1c2ccccc2c2sc3cc(OC)ccc3c(=O)c21 | 3900 | 2400 | Activity [3]: Active; Activity [4]: Active
COc1cc(NS(C)(=O)=O)ccc1Nc1c2ccccc2nc2ccccc12 |  |  | Activity [5]: Active; Activity [6]: Active
CCN(CC)CCCn1c2ccc(OC)cc2c2sc3cc(OC)ccc3c(=O)c21 | 2500 | 1500 | 
COc1ccc2c(=O)c3c(sc2c1)c1cc(OC)ccc1n3CCN(C)C | 2150 | 660 | Activity [7]: Active; Activity [8]: Active; Activity [4]: Active; Activity [9]: Active; Activity [10]: Dose-dependent effect; Activity [11]: inactive
CN(C)CCn1c2ccccc2c2sc3cc(Cl)ccc3c(=O)c21 | 1530 | 1310 | 
CCN(CC)CCCn1c2ccc(Cl)cc2c2sc3cc(OC)ccc3c(=O)c21 | 1680 | 1020 | 
O=c1c2ccc(Cl)cc2sc2c1[nH]c1ccccc12 | > 20000 | > 20000 | 
COc1ccc2c(=O)c3c(sc2c1)c1ccccc1n3CCCN(C)C | 2900 | 1900 | Activity [4]: Active
COc1ccc2c(=O)c3c(sc2c1)c1cc(OC)ccc1n3CCCN(C)C | 2600 | 1350 | 
COc1ccc2c(=O)c3[nH]c4ccc(OC)cc4c3sc2c1 | > 20000 | > 20000 | 
Cc1c2ccncc2c(C)c2c1[nH]c1ccccc12 [ELLIPTECINE] | 290 | 660 | 
COc1ccc2c(=O)c3c(sc2c1)c1cc(Cl)ccc1n3CCN(C)C | 1820 | 1170 | 
CCN(CC)CCn1c2ccc(OC)cc2c2sc3cc(OC)ccc3c(=O)c21 | 2300 | 1100 | 
COc1ccc2c(=O)c3[nH]c4ccccc4c3sc2c1 | > 20000 | > 20000 | Activity [3]: Active; Activity [4]: Active
COc1ccc2c(=O)c3[nH]c4ccc(Cl)cc4c3sc2c1 | > 20000 | > 20000 | 
COc1ccc2c(=O)c3c(sc2c1)c1ccccc1n3CCN(C)C | 1300 | 410 | IC50 [12]: 2350 nM; Activity [13]: Active; Activity [14]: Active; Activity [8]: Active; Activity [15]: Active; Activity [16]: Dose-dependent effect; Ratio IC50 [17]: 6; Activity [18]: Active; Activity [3]: Active; Activity [4]: Active; Activity [10]: Dose-dependent effect
CCN(CC)CCn1c2ccccc2c2sc3cc(Cl)ccc3c(=O)c21 | 4330 | 3210 | 
